# Active and inactive are the calls of the source. No cut-off for these calls is given here.
# Key:
# HBV genotype D [1] = test: Effect on replication efficiency of HBV genotype D with reverse transcriptase L80I mutation in human Huh7 cells assessed as decrease in viral replication yield at 1 uM after 5 days relative to control; format: functional, hepatitis B virus genotype D, Huh-7; parameters: scale not given: the % may be the effect or the level left
# How it was run: (§1)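 Huh7 transfectants were cultured for 5 days with or without 1 μM LMV. Intracellular core-associated HBV DNA was measured by Southern blot and densitometry. Yields were corrected for transfection efficiency by HBsAg in supernatant (IMX immunoassay) and expressed relative to the mean of uninhibited controls (1.0). Each value comes from at least three experiments.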
# HBV genotype D [2] = test: Antiviral activity against HBeAg-deficient HBV genotype D with precore G1896A mutation and reverse transcriptase L80I/L180M/M204I mutation in human Huh7 cells assessed as inhibition of viral replication after 5 days; format: functional, organism-based; conditions: hepatitis B virus genotype D; Huh-7
# How it was run: (§2)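 Huh7 cells grown in DMEM with 10% FBS at 37°C and 5% CO₂, then transiently transfected with each HBV construct. Cultures were exposed continuously to LMV at 0, 0.001, 0.01, 0.1, 1 or 10 μM for 5 days. Intracellular core-associated HBV DNA was quantified by Southern blot, autoradiography and densitometry, normalised to untreated controls. EC50 was taken from a three-parameter logistic fit of three pooled assays.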
# HBV genotype D [3] = test: Antiviral activity against HBeAg-deficient HBV genotype D with precore G1896A mutation and reverse transcriptase L80I mutation in human Huh7 cells assessed as viral replication yield at 1 uM after 5 days relative to control; format: functional, hepatitis B virus genotype D, Huh-7; how it was run: as §1
# HBV genotype D [4] = test: Antiviral activity against HBV genotype D in human Huh7 cells assessed as viral replication yield at 1 uM after 5 days relative to control; format: functional, hepatitis B virus genotype D, Huh-7
# How it was run: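 Transiently transfected Huh7 cells were cultured for 5 days with or without 1 μM LMV. Intracellular core-associated HBV DNA was measured by Southern blot, corrected for transfection efficiency using supernatant HBsAg (IMX enzyme immunoassay), and expressed relative to the mean of the uninhibited controls (set to 1.0). Data come from at least three experiments.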
# HBV genotype D [5] = test: Antiviral activity against HBeAg-deficient HBV genotype D with precore G1896A mutation in human Huh7 cells assessed as viral replication yield at 1 uM after 5 days relative to control; format: functional, hepatitis B virus genotype D, Huh-7; how it was run: as §1
# HBV genotype D [6] = test: Effect on replication efficiency of HBV genotype D with reverse transcriptase L80I/L180M/M204I mutation in human Huh7 cells assessed as decrease in viral replication yield at 1 uM after 5 days relative to control; format: functional, hepatitis B virus genotype D, Huh-7; parameters: scale not given: the % may be the effect or the level left; how it was run: as §1
# HBV genotype D [7] = test: Effect on replication efficiency of HBeAg-deficient HBV genotype D with precore G1896A mutation and reverse transcriptase L80I/L180M/M204I mutation in human Huh7 cells assessed as increase in viral replication yield at 1 uM after 5 days relative to control; format: functional, hepatitis B virus genotype D, Huh-7; how it was run: as §1
# HBV genotype D [8] = test: Antiviral activity against HBV genotype D with reverse transcriptase M204I mutation in human Huh7 cells assessed as inhibition of viral replication after 5 days; format: functional, organism-based; conditions: hepatitis B virus genotype D; Huh-7; how it was run: as §2
# HBV genotype D [9] = test: Antiviral activity against HBeAg-deficient HBV genotype D with precore G1896A mutation and reverse transcriptase M204I mutation in human Huh7 cells assessed as viral replication yield at 1 uM after 5 days relative to control; format: functional, hepatitis B virus genotype D, Huh-7; how it was run: as §1
# HBV genotype D [10] = test: Antiviral activity against HBV genotype D with reverse transcriptase L80I/M204I mutation in human Huh7 cells assessed as inhibition of viral replication after 5 days; format: functional, organism-based; conditions: hepatitis B virus genotype D; Huh-7; how it was run: as §2
# HBV genotype D [11] = test: Antiviral activity against HBV genotype D with reverse transcriptase L80I/M204I mutation in human Huh7 cells assessed as viral replication yield at 1 uM after 5 days relative to control; format: functional, hepatitis B virus genotype D, Huh-7; how it was run: as §1
# HBV genotype D [12] = test: Effect on replication efficiency of HBeAg-deficient HBV genotype D with precore G1896A mutation and reverse transcriptase L80I/M204I mutation in human Huh7 cells assessed as decrease in viral replication yield at 1 uM after 5 days relative to control; format: functional, hepatitis B virus genotype D, Huh-7; parameters: scale not given: the % may be the effect or the level left; how it was run: as §1
# HBV genotype D [13] = test: Antiviral activity against HBV genotype D in human Huh7 cells assessed as inhibition of viral replication after 5 days; format: functional, organism-based; conditions: Hepatitis B virus, Huh-7, 120 h
# How it was run: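 Huh7 cells (DMEM, 10% FBS, 37°C, 5% CO2) at 60–80% confluence were transiently transfected with a wild-type HBeAg-negative HBV clone or mutants. They were exposed continuously to LMV (0–10 μM) or ADV (0–10 μM). Day-5 intracellular core-associated HBV DNA was measured by Southern blot, autoradiography and densitometry, normalized to untreated controls. Three assays were pooled; EC50 came from a three-parameter logistic fit.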
# HBV genotype D [14] = test: Antiviral activity against HBeAg-deficient HBV genotype D with precore G1896A mutation and reverse transcriptase L180M/M204I mutation in human Huh7 cells assessed as viral replication yield at 1 uM after 5 days relative to control; format: functional, hepatitis B virus genotype D, Huh-7; how it was run: as §1
# HBV genotype D [15] = test: Antiviral activity against HBV genotype D with reverse transcriptase L180M/M204I mutation in human Huh7 cells assessed as viral replication yield at 1 uM after 5 days relative to control; format: functional, hepatitis B virus genotype D, Huh-7; how it was run: as §1
# HBV genotype D [16] = test: Antiviral activity against HBeAg-deficient HBV genotype D with precore G1896A mutation and reverse transcriptase L80I mutation in human Huh7 cells assessed as inhibition of viral replication after 5 days; format: functional, organism-based; conditions: Hepatitis B virus, Huh-7, 120 h; how it was run: as §2
# HBV genotype D [17] = test: Antiviral activity against HBV genotype D with reverse transcriptase L80I/L180M/M204I mutation in human Huh7 cells assessed as inhibition of viral replication after 5 days; format: functional, organism-based; conditions: hepatitis B virus genotype D; Huh-7; how it was run: as §2
# HBV genotype D [18] = test: Antiviral activity against HBeAg-deficient HBV genotype D with precore G1896A mutation and reverse transcriptase L80I/M204I mutation in human Huh7 cells assessed as viral replication yield at 1 uM after 5 days relative to control; format: functional, hepatitis B virus genotype D, Huh-7; how it was run: as §1
# HBV genotype D [19] = test: Antiviral activity against HBeAg-deficient HBV genotype D with precore G1896A mutation in human Huh7 cells assessed as inhibition of viral replication after 5 days; format: functional, organism-based; conditions: Hepatitis B virus, Huh-7, 120 h; how it was run: as §2
# HBV genotype D [20] = test: Antiviral activity against HBV genotype D with reverse transcriptase M204I mutation in human Huh7 cells assessed as viral replication yield at 1 uM after 5 days relative to control; format: functional, hepatitis B virus genotype D, Huh-7; how it was run: as §1
# HBV genotype D [21] = test: Antiviral activity against HBeAg-deficient HBV genotype D with precore G1896A mutation and reverse transcriptase M204I mutation in human Huh7 cells assessed as inhibition of viral replication after 5 days; format: functional, organism-based; conditions: hepatitis B virus genotype D; Huh-7; how it was run: as §2
# HBV genotype D [22] = test: Antiviral activity against HBV genotype D with reverse transcriptase L80I mutation in human Huh7 cells assessed as viral replication yield at 1 uM after 5 days relative to control; format: functional, hepatitis B virus genotype D, Huh-7; how it was run: as §1
# HBV genotype D [23] = test: Antiviral activity against HBeAg-deficient HBV genotype D with precore G1896A mutation and reverse transcriptase L180M/M204I mutation in human Huh7 cells assessed as inhibition of viral replication after 5 days; format: functional, organism-based; conditions: hepatitis B virus genotype D; Huh-7; how it was run: as §2
# HBV genotype D [24] = test: Antiviral activity against HBV genotype D with reverse transcriptase L80I/L180M/M204I mutation in human Huh7 cells assessed as viral replication yield at 1 uM after 5 days relative to control; format: functional, hepatitis B virus genotype D, Huh-7; how it was run: as §1
# HBV genotype D [25] = test: Antiviral activity against HBV genotype D with reverse transcriptase L180M/M204I mutation in human Huh7 cells assessed as inhibition of viral replication after 5 days; format: functional, organism-based; conditions: hepatitis B virus genotype D; Huh-7; how it was run: as §2
# HBV genotype D [26] = test: Antiviral activity against HBV genotype D with reverse transcriptase L80I mutation in human Huh7 cells assessed as inhibition of viral replication after 5 days; format: functional, organism-based; conditions: Hepatitis B virus, Huh-7, 120 h; how it was run: as §2
# HBV genotype D [27] = test: Effect on replication efficiency of HBV genotype D with reverse transcriptase L80I/M204I mutation in human Huh7 cells assessed as increase in viral replication yield at 1 uM after 5 days relative to control; format: functional, hepatitis B virus genotype D, Huh-7; how it was run: as §1
# HBV genotype D [28] = test: Antiviral activity against HBeAg-deficient HBV genotype D with precore G1896A mutation and reverse transcriptase L80I/L180M/M204I mutation in human Huh7 cells assessed as viral replication yield at 1 uM after 5 days relative to control; format: functional, hepatitis B virus genotype D, Huh-7; how it was run: as §1
# HBV genotype D [29] = test: Effect on replication efficiency of HBeAg-deficient HBV genotype D with precore G1896A mutation and reverse transcriptase L80I mutation in human Huh7 cells assessed as decrease viral replication yield at 1 uM after 5 days relative to control; format: functional, hepatitis B virus genotype D, Huh-7; parameters: scale not given: the % may be the effect or the level left; how it was run: as §1
# HBV genotype D [30] = test: Antiviral activity against HBeAg-deficient HBV genotype D with precore G1896A mutation and reverse transcriptase L80I/M204I mutation in human Huh7 cells assessed as inhibition of viral replication after 5 days; format: functional, organism-based; conditions: hepatitis B virus genotype D; Huh-7; how it was run: as §2
smiles,measurement,setting,value
Nc1ccn([C@@H]2CS[C@H](CO)O2)c(=O)n1 [LAMIVUDINE],Activity,HBV genotype D [1],82%
same,Activity,HBV genotype D [2],inactive
same,fold change (FC),HBV genotype D [3],0.04
same,fold change (FC),HBV genotype D [4],0.33
same,fold change (FC),HBV genotype D [5],0.35
same,Activity,HBV genotype D [6],48%
same,Activity,HBV genotype D [7],506%
same,Activity,HBV genotype D [8],inactive
same,fold change (FC),HBV genotype D [9],1.4
same,Activity,HBV genotype D [10],inactive
same,fold change (FC),HBV genotype D [11],3.76
same,Activity,HBV genotype D [12],80%
same,EC50,HBV genotype D [13],410 nM
same,fold change (FC),HBV genotype D [14],0.54
same,fold change (FC),HBV genotype D [15],0.65
same,EC50,HBV genotype D [16],30 nM
same,Activity,HBV genotype D [17],inactive
same,fold change (FC),HBV genotype D [18],0.27
same,EC50,HBV genotype D [19],460 nM
same,fold change (FC),HBV genotype D [20],0.38
same,Activity,HBV genotype D [21],inactive
same,fold change (FC),HBV genotype D [22],0.06
same,Activity,HBV genotype D [23],inactive
same,fold change (FC),HBV genotype D [24],0.34
same,Activity,HBV genotype D [25],inactive
same,EC50,HBV genotype D [26],30 nM
same,Activity,HBV genotype D [27],902%
same,fold change (FC),HBV genotype D [28],3.27
same,Activity,HBV genotype D [29],88%
same,Activity,HBV genotype D [30],inactive

# Reference: ChEMBL document CHEMBL1150787, “The L80I substitution in the reverse transcriptase domain of the hepatitis B virus polymerase is associated with lamivudine resistance and enhanced viral replication in vitro” (Antimicrob Agents Chemother, 2007)
